Only some compounds are listed: those with a hit (about 2.5% of all), similar ones and a draw of the others.
dFosB act – enhances mouse delta FosB homodimer DNA binding; activation, % at 25 µM; purified delta FosB, TAMRA-CDK5 oligo fluorescence polarization; percent of positive-control signal above neutral wells; 0.99% of 340,000 active;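 active = mean activation above about 17%, with every replicate also reaching it, limit read from the data, passing the limit was not always enough; inconclusive = only one of the two conditions met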
SR-BI uptake up – SR-BI HDL lipid transfer activation; CHO ldlA[mSR-BI] cells, DiI-HDL uptake fluorescence, 3 h; 100 = double the neutral-control signal; activation, % at 12.5 µM; 0.096% of 320,000 active;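 active = mean replicate activation of at least 60% and every replicate at or above 60%; inconclusive = mean or all-replicate condition met, but not both; inactive = mean below 60% and not all replicates reaching 60%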
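system = CHO ldlA[mSR-BI] cells, LDL receptor-null, SR-BI overexpressing | medium = Ham's F12 with 0.5% BSA, HEPES 25 mM, pH 7.4 | probe or stimulus = DiI-HDL 10 µg/mL | compound dosing = single-point compound dose | incubation = compound exposure 3 h, 37 °C | technique = DiI fluorescence, bottom read | read-out = cell-associated DiI fluorescence as measure of HDL uptake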
DYRK1A inh – blocks rat Dyrk1A kinase activity | Q63470 | ADP-Glo luminescence, NFATc1 peptide | inhibition, % at 12.5 µM | 0.43% of 310,000 active | AID 504441
NSD2 HMT inh – inhibitors of human histone methyltransferase NSD2; 0.54% of 310,000 active; AID 743445; NSD2 peptide methylation, AlphaScreen, 120 min; O96028; inhibition, % at 12.5 µM
SR-BI DiI inh – blocks mouse SR-BI lipid uptake from DiI-HDL; inhibition, % at 12.5 µM; ldlA[mSR-BI] CHO cells, DiI-HDL uptake fluorescence, 3 h; 0.96% of 320,000 active; AID 488896; Q61009;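 active = mean replicate inhibition of at least 70% and a set share of replicates each scoring 70 or more; inconclusive = meets just one of the two criteria; inactive = fails both criteria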
CDK5 p35 inh – CDK5/p35 (human) kinase inhibition; Q00535+Q15078; Recombinant CDK5/p35, ADP-Glo luminescence, 60 min; inhibition, % at 10 µM; 0.01% of 330,000 active;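 active = highest replicate inhibition of at least 50% and at least 75% of replicates reaching 50%; inconclusive = only one of the two criteria met; inactive = both criteria failed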
Target sequence (Q00535 whole entry, looked up): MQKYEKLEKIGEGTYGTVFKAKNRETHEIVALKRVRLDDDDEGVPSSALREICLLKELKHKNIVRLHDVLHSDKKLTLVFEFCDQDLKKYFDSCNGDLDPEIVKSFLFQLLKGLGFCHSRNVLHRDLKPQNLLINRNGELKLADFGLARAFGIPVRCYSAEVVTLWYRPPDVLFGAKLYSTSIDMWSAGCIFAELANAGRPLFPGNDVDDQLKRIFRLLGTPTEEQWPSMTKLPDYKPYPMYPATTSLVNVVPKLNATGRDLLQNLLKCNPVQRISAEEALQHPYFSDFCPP
Target sequence (Q15078 whole entry, looked up): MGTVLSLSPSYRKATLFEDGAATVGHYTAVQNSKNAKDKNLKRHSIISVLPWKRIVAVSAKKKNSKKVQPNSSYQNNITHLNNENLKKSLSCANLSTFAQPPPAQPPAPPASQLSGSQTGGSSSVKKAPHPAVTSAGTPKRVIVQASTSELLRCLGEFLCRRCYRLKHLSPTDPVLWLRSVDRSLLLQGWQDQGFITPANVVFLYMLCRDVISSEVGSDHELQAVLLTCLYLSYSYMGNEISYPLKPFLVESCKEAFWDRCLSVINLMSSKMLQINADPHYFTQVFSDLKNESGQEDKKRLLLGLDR
Large screens that a line does not name were inactive. Rule as the data show it, unless noted: active = inhibition above about 50%; inactive = the rest.

CC(C)N1CC(C(=O)Nc2ccc(Cl)cc2Cl)CC1=O (centres undefined)	none (no result: dFosB act, SR-BI uptake up, DYRK1A inh, SR-BI DiI inh, CDK5 p35 inh)
O=C(Nc1cccc(C(F)(F)F)c1)Nc1nnc([C@@H]2C[C@H](O)[C@@H](CO)O2)s1	none (no result: dFosB act, SR-BI uptake up, DYRK1A inh, SR-BI DiI inh, CDK5 p35 inh)
COc1cccc(C(=O)/C=C/Nc2cc(C)ccc2O)c1	SR-BI DiI inh 92
CCOc1ccc(NC(=O)CN(C)C(=O)C2CC(=O)N(c3ccc4c(c3)OCCO4)C2)cc1OCC (centres undefined)	none
CN(C)CCCN(C(=O)c1ccc(S(=O)(=O)N2CCc3ccccc3C2)cc1)c1nc2c(F)cc(F)cc2s1	dFosB act 37.4
Cc1ccc(NC(=O)c2ccccc2Cl)c(Cl)c1	none
COc1ccc(/C=N/NC(=O)c2cc(-c3cccnc3)nc3ccccc23)c(OC)c1	SR-BI DiI inh 74 (no result: DYRK1A inh)
Cc1cccc(N2CCc3c2nc2ccc(Br)cc2c3N)c1	dFosB act 33, SR-BI DiI inh 91
Cc1nn(-c2ccccc2)c(C)c1/C=N\N1CCN(c2ccc(Cl)cc2)CC1	SR-BI DiI inh 79.9
CCOC(=O)/C(=C/C=C1\Sc2cc(OCC)c(OCC)cc2N1CC)C(C)=O	SR-BI DiI inh 78
Nc1cc(=O)nc(SCC(=O)N2CCN(c3ccccc3)CC2)n1-c1ccc(F)cc1	none
Cc1ccc(NC(=O)CC2OC(=O)c3ccccc32)cc1S(=O)(=O)N1CCOCC1 (centres undefined)	none
O=C(NCCCN1CCCC1=O)Nc1cc(Cl)ccc1Cl	none
COc1ccc(/C=C2\SC(=Nc3ccccc3Cl)NC2=O)c(OC)c1	none (no result: dFosB act, SR-BI uptake up, DYRK1A inh, SR-BI DiI inh, CDK5 p35 inh)
O=C(CN1C(=O)c2cccc3cccc1c23)N1CCN(Cc2ccc3c(c2)OCO3)CC1	none
CCC(C)NCC(=O)Nc1cc(S(=O)(=O)N(CC)c2ccccc2)ccc1Cl (centres undefined)	SR-BI DiI inh 72
O=c1c(-c2ccc(O)cc2)coc2cc(O)ccc12	none (no result: NSD2 HMT inh)
CC(C)[C@H](NC(=O)C1CCN(S(=O)(=O)c2ccccc2)CC1)C(=O)NCc1ccco1	none
Nc1nc(COc2ccccc2C=O)nc(Nc2ccccc2)n1	dFosB act 59 (no result: NSD2 HMT inh)
O=C(NC1CCN(C(=O)Nc2ccc(F)cc2)CC1)c1ccc(F)cc1	none (no result: SR-BI uptake up, SR-BI DiI inh)
COc1ccc(Br)cc1/C=N/NC(=O)c1ccc2nc[nH]c2c1	none
CCC1=NN(C(=O)c2ccc(C)cc2)C(O)(c2ccc(Br)cc2)C1 (centres undefined)	SR-BI uptake up 103
COc1ccc(NC(=O)/C(C#N)=C\c2cc(C)n(-c3ccc(Oc4ccc([N+](=O)[O-])cn4)cc3)c2C)cc1	SR-BI DiI inh 75.1
O=C(COC(=O)CCC(=O)c1cccs1)Nc1ccc(F)c(F)c1F	none
COc1ccccc1OCCn1cc(/C=N/NC(N)=S)c2ccccc21	SR-BI DiI inh 76.8
CN(Cc1ccccc1)Cc1c(O)ccc2ccccc12	none
CCc1noc(C)c1C(=O)OC(C)C(=O)Nc1ccc2c(c1)OCO2 (centres undefined)	none
Cc1ccc(C)c(OC(=O)c2cccnc2Cl)c1C	SR-BI uptake up 317
CCN(CC)C(=O)CSc1nnc(-c2cccs2)o1	none (no result: dFosB act, SR-BI uptake up, DYRK1A inh, SR-BI DiI inh, CDK5 p35 inh)
COc1ccc(Nc2nc(NCc3ccco3)nc(N/N=C/c3ccccc3)n2)cc1	dFosB act 29 (no result: SR-BI uptake up)
Cc1onc(-c2ccccc2)c1C(=O)Nc1sc2c(c1C#N)CCC(C)C2 (centres undefined)	SR-BI DiI inh 72 (no result: DYRK1A inh)
COc1cc(-c2nc(-c3cccc(C)c3)no2)cc(OC)c1OC	SR-BI DiI inh 84.1
CCOc1ccccc1N1CCN(C(=O)c2c(CC)noc2C)CC1	none
O=C(NNc1nc2ccc(Cl)cc2s1)c1cc(-c2cccs2)nc2ccccc12	dFosB act inconclusive, SR-BI DiI inh 89 (no result: NSD2 HMT inh)
Cc1c(NC(=O)c2cc(-c3cccs3)nc3ccccc23)c(=O)n(-c2ccccc2)n1C	SR-BI DiI inh 77
Cc1[nH]n(-c2ccccc2)c(=O)c1N=Nc1ccccc1O	SR-BI DiI inh 119 (no result: NSD2 HMT inh)
COc1ccc(/C=C(\C#N)C(=O)OCC(=O)NCc2ccccc2Cl)cc1	none
O=C(CCc1nc2ccccc2c(=O)[nH]1)Nc1nnc(SCc2ccccc2F)s1	none
COc1ccc(-c2oc(=O)c3cc(OC)c(OC)cc3c2C#CCCCO)cc1	SR-BI DiI inh 78 (no result: NSD2 HMT inh)
COc1ccc2nc(C)cc(Nc3ccc(N4CCOCC4)cc3)c2c1	dFosB act 30
COCCCNC(=O)CN(c1cccc(Cl)c1C)S(C)(=O)=O	none (no result: NSD2 HMT inh)
COc1cc(OC)c(C2CC(=O)N3CN(C)CSC3=C2C#N)cc1OC (centres undefined)	none (no result: NSD2 HMT inh)
Cc1cc(C(=O)COC(=O)c2ccc(O)cc2)c(C)n1CCc1ccc(F)cc1	SR-BI DiI inh 73.7
COc1ccc2sc(-c3ccc(S(C)(=O)=O)cc3)c(C#CCO)c2c1	none (no result: NSD2 HMT inh)
O=C(CN1CCN(C(=O)CCC(=O)N2CCC(c3ccccc3)=N2)CC1)Nc1ccc(F)cc1	none
CCCCC(=O)Nc1cccc(NC(=O)CC)c1	none
CCc1nc2ccc(C(=O)N(CC)CCN(C)C)cn2c1N(C=O)CCC(C)C	none (no result: dFosB act, SR-BI uptake up, DYRK1A inh, SR-BI DiI inh, CDK5 p35 inh)
COc1ccc(-c2nnc(SCC(=O)N/N=C(\C)c3ccc(-c4ccccc4)cc3)n2-c2ccc(C)cc2)cc1	none (no result: dFosB act, SR-BI uptake up, DYRK1A inh, SR-BI DiI inh, CDK5 p35 inh)
CCOc1cc(-c2nc(-c3ccc(OC)cc3)no2)cc(OCC)c1OCC	SR-BI DiI inh 75
CCc1cc([N+](=O)[O-])cc(CC)c1N	DYRK1A inh 70
O=C(O)c1ccc(-c2ccc(/C=C3\NC(=O)N(Cc4ccc(Cl)cc4)C3=O)o2)cc1Cl	NSD2 HMT inh 129
CCC1CCCCN1S(=O)(=O)c1ccc(C(=O)N(CCCN(C)C)c2nc3cc4c(cc3s2)OCO4)cc1 (centres undefined)	dFosB act 24
CC1CCc2nc(NC(=O)CN3CCN(c4ccccc4)CC3)sc2C1 (centres undefined)	none
C/C(=N\NC(=O)c1ccc(C)cc1)c1c(C)[nH]n(-c2ccccc2)c1=O	SR-BI DiI inh 125
O=C1c2cccc3cccc(c23)C(=O)N1CC1CCN(CC(O)COCc2ccc3c(c2)OCO3)CC1 (centres undefined)	SR-BI DiI inh 70
O=C(Nc1ccc(Cc2ccncc2)cc1)c1cc([N+](=O)[O-])ccc1N1CCOCC1	none (no result: SR-BI uptake up, SR-BI DiI inh)
COc1cc([N+](=O)[O-])cc(/C=N/NC(=O)c2cc(-c3ccccc3)nc3ccccc23)c1O	SR-BI DiI inh 117
COc1cc2nc(N3CCN(c4cc(C)ccc4C)CC3)nc(N)c2cc1OC	dFosB act 79
O=c1[nH]c2cc([N+](=O)[O-])ccc2c2ccccc12	none (no result: DYRK1A inh)
CCCC1CCC2(CC1)CCC2OC(=S)NCCc1ccc(Cl)cc1 (centres undefined)	none (no result: dFosB act, SR-BI uptake up, DYRK1A inh, SR-BI DiI inh, CDK5 p35 inh)
CC1(C(=O)NS(=O)(=O)c2cccc(OC(F)F)c2)CCN1C(=O)CC1CCCC1 (centres undefined)	none (no result: dFosB act, SR-BI uptake up, DYRK1A inh, SR-BI DiI inh, CDK5 p35 inh)
COc1ccc(C)cc1S(=O)(=O)N1CCCC(N2CCOCC2)C1 (centres undefined)	none
COCCCNC(=O)CN(c1cccc(Cl)c1)S(C)(=O)=O	SR-BI uptake up 527
Cc1cccc(NC(=O)CN2C(=O)N/C(=C/c3cc(C)n(C(C)C)c3C)C2=O)c1	none (no result: DYRK1A inh)

Bioassay records (PubChem BioAssay)
